# Data as given in ChEMBL document CHEMBL5058577, “EUbOPEN Chemogenomics Library 2 (Multiplex)” (2022).
# System: HEK-293T
# Experiment: Multiplex assay against HEK293T
# Type: toxicity, cell-based
# Settings: human
# Summary of the method: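 Per cents of healthy-nucleus cells form the tubulin, mitochondrial-mass and membrane-permeability phenotype values. Live cells were stained at seeding with Hoechst33342, BioTracker Green Microtubule Cytoskeleton Dye, MitoTracker Red and Annexin V Alexa Fluor 680. After compound addition they were imaged on a CQ1 microscope at 37°C and 5% CO2, and CellPathfinder machine-learning gating split them into Hoechst high-intensity objects or normal cells, normal cells into healthy, pyknosed or fragmented nuclei, and pyknosed cells into mitotic or apoptotic.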
# [1] = 12 h, 1 µM, compound concentration 1 uM, replicate 1
# [2] = 12 h, 1 µM, compound concentration 1 uM, replicate 2
# [3] = 12 h, 10 µM, compound concentration 10 uM, replicate 1
# [4] = 12 h, 10 µM, compound concentration 10 uM, replicate 2
# [5] = 24 h, 1 µM, compound concentration 1 uM, replicate 1
# [6] = 24 h, 1 µM, compound concentration 1 uM, replicate 2
# [7] = 24 h, 10 µM, compound concentration 10 uM, replicate 1
# [8] = 24 h, 10 µM, compound concentration 10 uM, replicate 2
# [9] = 48 h, 1 µM, compound concentration 1 uM, replicate 1
# [10] = 48 h, 1 µM, compound concentration 1 uM, replicate 2
# [11] = 48 h, 10 µM, compound concentration 10 uM, replicate 1
# [12] = 48 h, 10 µM, compound concentration 10 uM, replicate 2
structure (smiles),measurement,setting,value
Cc1cc(NC(=O)NCCN2CCC(O)(Cc3ccccc3)CC2)c2ccccc2n1 [PALOSURAN],Population Apoptotic (%),[1],36%
same,Population Fragmented Nuclei (%),[1],7%
same,Population Healthy Nuclei (%),[1],77%
same,Population Hoechst High Intensity Objects (%),[1],6%
same,Population Membrane Permeable-Phenotype (%),[1],0%
same,Population Mitochondria Different-Phenotype (%),[1],42%
same,Population Mitotic Cells (%),[1],63%
same,Population Normal (%),[1],93%
same,Population Pyknosed Nuclei (%),[1],14%
same,Population Tubulin-Different-Phenotype (%),[1],25%
same,Total Cell Count,[1],373
same,Population Apoptotic (%),[2],48%
same,Population Fragmented Nuclei (%),[2],9%
same,Population Healthy Nuclei (%),[2],81%
same,Population Hoechst High Intensity Objects (%),[2],9%
same,Population Mitochondria Different-Phenotype (%),[2],57%
same,Population Mitotic Cells (%),[2],52%
same,Population Normal (%),[2],90%
same,Population Pyknosed Nuclei (%),[2],8%
same,Population Tubulin-Different-Phenotype (%),[2],26%
same,Total Cell Count,[2],326
same,Population Apoptotic (%),[3],38%
same,Population Fragmented Nuclei (%),[3],5%
same,Population Healthy Nuclei (%),[3],81%
same,Population Hoechst High Intensity Objects (%),[3],8%
same,Population Membrane Permeable-Phenotype (%),[3],0%
same,Population Mitochondria Different-Phenotype (%),[3],53%
same,Population Mitotic Cells (%),[3],61%
same,Population Normal (%),[3],91%
same,Population Pyknosed Nuclei (%),[3],12%
same,Population Tubulin-Different-Phenotype (%),[3],41%
same,Total Cell Count,[3],461
same,Population Apoptotic (%),[4],61%
same,Population Healthy Nuclei (%),[4],75%
same,Population Mitochondria Different-Phenotype (%),[4],76%
same,Population Mitotic Cells (%),[4],38%
same,Population Pyknosed Nuclei (%),[4],18%
same,Population Tubulin-Different-Phenotype (%),[4],42%
same,Total Cell Count,[4],346
same,Population Apoptotic (%),[5],17%
same,Population Fragmented Nuclei (%),[5],9%
same,Population Healthy Nuclei (%),[5],78%
same,Population Hoechst High Intensity Objects (%),[5],6%
same,Population Membrane Permeable-Phenotype (%),[5],0%
same,Population Mitochondria Different-Phenotype (%),[5],24%
same,Population Mitotic Cells (%),[5],82%
same,Population Normal (%),[5],93%
same,Population Pyknosed Nuclei (%),[5],11%
same,Population Tubulin-Different-Phenotype (%),[5],19%
same,Total Cell Count,[5],511
same,Population Apoptotic (%),[6],46%
same,Population Fragmented Nuclei (%),[6],10%
same,Population Healthy Nuclei (%),[6],76%
same,Population Hoechst High Intensity Objects (%),[6],4%
same,Population Mitochondria Different-Phenotype (%),[6],45%
same,Population Mitotic Cells (%),[6],53%
same,Population Normal (%),[6],95%
same,Population Pyknosed Nuclei (%),[6],13%
same,Population Tubulin-Different-Phenotype (%),[6],14%
same,Total Cell Count,[6],343
same,Population Apoptotic (%),[7],35%
same,Population Fragmented Nuclei (%),[7],8%
same,Population Healthy Nuclei (%),[7],79%
same,Population Hoechst High Intensity Objects (%),[7],4%
same,Population Membrane Permeable-Phenotype (%),[7],0%
same,Population Mitochondria Different-Phenotype (%),[7],43%
same,Population Mitotic Cells (%),[7],64%
same,Population Normal (%),[7],95%
same,Population Pyknosed Nuclei (%),[7],11%
same,Population Tubulin-Different-Phenotype (%),[7],32%
same,Total Cell Count,[7],598
same,Population Apoptotic (%),[8],51%
same,Population Fragmented Nuclei (%),[8],7%
same,Population Healthy Nuclei (%),[8],83%
same,Population Hoechst High Intensity Objects (%),[8],6%
same,Population Mitochondria Different-Phenotype (%),[8],64%
same,Population Mitotic Cells (%),[8],48%
same,Population Normal (%),[8],93%
same,Population Pyknosed Nuclei (%),[8],9%
same,Population Tubulin-Different-Phenotype (%),[8],26%
same,Total Cell Count,[8],396
same,Population Apoptotic (%),[9],19%
same,Population Fragmented Nuclei (%),[9],15%
same,Population Healthy Nuclei (%),[9],79%
same,Population Hoechst High Intensity Objects (%),[9],3%
same,Population Membrane Permeable-Phenotype (%),[9],1%
same,Population Mitochondria Different-Phenotype (%),[9],16%
same,Population Mitotic Cells (%),[9],80%
same,Population Normal (%),[9],96%
same,Population Pyknosed Nuclei (%),[9],5%
same,Population Tubulin-Different-Phenotype (%),[9],12%
same,Total Cell Count,[9],938
same,Population Apoptotic (%),[10],32%
same,Population Fragmented Nuclei (%),[10],13%
same,Population Healthy Nuclei (%),[10],81%
same,Population Membrane Permeable-Phenotype (%),[10],0%
same,Population Mitochondria Different-Phenotype (%),[10],24%
same,Population Mitotic Cells (%),[10],67%
same,Population Tubulin-Different-Phenotype (%),[10],15%
same,Total Cell Count,[10],552
same,Population Apoptotic (%),[11],29%
same,Population Fragmented Nuclei (%),[11],15%
same,Population Healthy Nuclei (%),[11],75%
same,Population Hoechst High Intensity Objects (%),[11],5%
same,Population Membrane Permeable-Phenotype (%),[11],0%
same,Population Mitochondria Different-Phenotype (%),[11],34%
same,Population Mitotic Cells (%),[11],70%
same,Population Normal (%),[11],94%
same,Population Pyknosed Nuclei (%),[11],8%
same,Population Tubulin-Different-Phenotype (%),[11],17%
same,Total Cell Count,[11],874
same,Population Apoptotic (%),[12],41%
same,Population Fragmented Nuclei (%),[12],9%
same,Population Healthy Nuclei (%),[12],84%
same,Population Hoechst High Intensity Objects (%),[12],4%
same,Population Mitochondria Different-Phenotype (%),[12],42%
same,Population Mitotic Cells (%),[12],58%
same,Population Normal (%),[12],95%
same,Population Pyknosed Nuclei (%),[12],6%
same,Population Tubulin-Different-Phenotype (%),[12],19%
same,Total Cell Count,[12],570
